# The list is not random: actives were taken first. Their share in the collection is about 2.5%.
# GSTO1 inh – blocks human GSTO1 in RBBP9 counter-screen | recombinant GSTO1, activity-based probe fluorescence polarization | inhibition, % at 5.96 µM | actives 1.1% (n = 300,000) | AID 1974;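 active means inhibition above the campaign mean inhibition plus 3 SD, cut at about 35% in these data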
# Target sequence (P78417 whole entry, looked up): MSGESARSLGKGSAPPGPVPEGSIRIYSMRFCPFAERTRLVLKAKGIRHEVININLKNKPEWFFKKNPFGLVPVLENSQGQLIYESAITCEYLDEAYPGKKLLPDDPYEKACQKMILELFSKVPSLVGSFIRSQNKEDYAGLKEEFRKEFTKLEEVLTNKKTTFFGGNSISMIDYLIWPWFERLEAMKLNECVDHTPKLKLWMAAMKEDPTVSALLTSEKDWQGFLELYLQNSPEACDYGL
# CTSL1 counter – cathepsin L1 inhibition, PFM18AAP counter-screen; recombinant F. hepatica cathepsin L1, Z-Leu-Arg-MCA fluorescence; inhibition, % at 5.96 µM; AID 1906; actives 0.49% (n = 300,000);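 active means inhibition above the mean of all tested compounds plus 3 SD, set per screening campaign, cut at about 17% in these data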
# PAD4 inh – blocks human protein arginine deiminase 4; Q9UM07; recombinant PAD4, RCA probe fluorescence polarization; inhibition, % at 6.36 µM; actives 0.41% (n = 330,000);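 active means percent inhibition above a cutoff equal to the mean of all tested compounds plus 3 SD, cut at about 15% in these data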
# TDP2 absorb – blocks human TDP2 phosphodiesterase activity; AID 720702; recombinant TDP2, T5PNP hydrolysis, p-nitrophenol absorbance 415 nm; actives 0.34% (n = 370,000); O95551; inhibition, % at 12.8 µM;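 active means inhibition above the mean of all tested compounds plus 3 SD, set per campaign, cut at about 25% in these data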
# Target sequence (O95551 whole entry, looked up): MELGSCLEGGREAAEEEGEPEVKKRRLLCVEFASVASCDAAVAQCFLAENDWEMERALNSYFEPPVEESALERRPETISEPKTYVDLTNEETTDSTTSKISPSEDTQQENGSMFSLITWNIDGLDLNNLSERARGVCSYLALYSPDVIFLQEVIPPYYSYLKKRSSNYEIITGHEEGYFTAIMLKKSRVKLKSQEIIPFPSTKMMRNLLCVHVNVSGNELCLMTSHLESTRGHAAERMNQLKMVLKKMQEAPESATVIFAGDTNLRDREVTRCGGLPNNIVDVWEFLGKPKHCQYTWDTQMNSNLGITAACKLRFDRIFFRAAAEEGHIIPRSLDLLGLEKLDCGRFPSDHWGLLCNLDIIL
#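 Assay system: Recombinant human TDP2 | Quantity: 120 nM TDP2 per well | Incubation: 2 h at 37 °C | Signal: Epi absorbance | Evaluation: Percent inhibition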
# PRMT1 FP inh – PRMT1 (human) inhibition, primary screen | AID 652257 | recombinant PRMT1, activity-based probe fluorescence polarization | inhibition, % at 2.79 µM | Q99873 | actives 1.3% (n = 370,000);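 active means inhibition above about 21% made by adding two undisclosed values, limit read from the data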
# PRMT1 confirm – PRMT1 (human) inhibition, FP confirmation | shares compounds with PRMT1 FP inh | recombinant His-PRMT1, activity-based probe fluorescence polarization | inhibition, % at 2.79 µM | actives 42% (n = 3,300) | AID 687036;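 active means mean inhibition across replicates above the hit cutoff derived for the earlier primary screen, cut at about 22% in these data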
# Numbers stand for hits; n = inactive; x = no result given.
SMILES,GSTO1 inh,CTSL1 counter,PAD4 inh,TDP2 absorb,PRMT1 FP inh,PRMT1 confirm
N#CC1=C(S)N(c2ccccc2)C(c2ccc(-c3cc(Cl)ccc3Cl)o2)NC1=O (centres undefined),n,n,n,n,n,x
CCNC(=O)N(C)[C@H]1C[C@H]2c3[nH]c4c(-c5cccc(C)c5)cccc4c3CCN2C[C@H]1[C@H](C)O,x,x,x,n,n,x
Nc1ccc(C(=O)Nc2nc3ccccc3s2)cc1,n,n,n,n,n,x
COC(=O)C1CN(Cc2ccc(F)cc2)CCS(=O)(=O)N1Cc1cn(Cc2ccccc2)nn1 (centres undefined),x,x,x,n,n,x
COC(=O)[C@]12C[C@H](CC(=O)NCCCCc3ccccc3)C(=O)N(CCC3=CCCCC3)C1=C[C@H](C1CCCC1)O[C@@H]2C,x,x,x,n,n,x
O=C1N(Cc2ccccc2)CC2(Br)COCOC12O (centres undefined),x,x,x,n,90,91
C/C(=N\NS(=O)(=O)c1ccc([N+](=O)[O-])cc1)c1c[nH]c2ccccc12,n,n,n,n,n,x
COc1ccc(OC)c(/C=N/NC(=O)CCc2c(C)n[nH]c2C)c1,n,n,n,n,n,x
CC(C)c1cccc(C(C)C)c1NC(=O)CN1C(=O)NC2(CCCC2)C1=O,n,n,n,n,n,x
N#C/C(=C\c1ccccc1[N+](=O)[O-])C(=O)NC1CCCCC1,n,n,n,n,31.7,n
Cc1oc(=O)c(NC(=O)c2cccc(Cl)c2)cc1C(=O)c1ccccc1,n,55,n,n,51,24
CSC1=NSC2=NC(=O)/C(=C\c3coc4ccccc4c3=O)C(=N)N12,n,n,n,n,31,72
CCCC(=O)OC12CCCN(C1)/C(=C/c1ccc(Cl)cc1)C2 (centres undefined),x,x,x,n,n,x
COC(=O)C1CN(C2CCCC2)CCS(=O)(=O)N1Cc1cn(Cc2ccccc2)nn1 (centres undefined),x,x,x,n,n,x
COc1ccc(S[C@]2(C(=O)N(C)C)CC(=O)N(C(=O)c3ccccc3)[C@@H]2c2ccc(OC)cc2)cc1,x,x,x,n,84,72
COc1ccc(C2C(C(=O)N3CCC(C)CC3)CC(=O)N2c2ccc(OC)cc2)cc1 (centres undefined),x,x,x,n,n,x
CCOC(=O)C1=C(O)/C(=C/c2ccc(CNC(=O)C(=O)Nc3ccc(C)cc3)o2)N=C1C,n,n,n,n,48.1,n
O=C(CSc1nc2cc(S(=O)(=O)N3CCOCC3)ccc2o1)Nc1c(F)cccc1F,n,n,n,n,54,47
CCOC(=O)c1c(NC(=S)Nc2ccccc2)sc2c1CCN(CC)C2,n,n,n,n,28,n
COc1ccc(CCNC(=O)c2cnn3c(C(F)F)cc(C)nc23)cc1OC,n,n,n,n,30,n
COC(=O)c1cc(-c2cccc3c2sc2ccccc23)c(=O)n2c1CCC2,x,x,x,n,n,x
Cc1cc(O)ccc1Nc1nc(-c2sc(N)nc2C)cs1,n,n,n,n,34,n
S=c1[nH]nc(COc2ccccc2)n1/N=C/c1ccc(Cl)c(Cl)c1,n,n,n,n,n,x
Cc1ccccc1NC(=O)c1sc2nc3c(c(-c4ccco4)c2c1N)CCC3,n,n,n,n,44.0,n
COC(=O)c1nn(-c2ccc(OC)cc2)c(=O)c2c(N)sc(C)c12,n,n,n,n,25,n
SMILES,GSTO1 inh,CTSL1 counter,PAD4 inh,TDP2 absorb,PRMT1 FP inh,PRMT1 confirm
N#Cc1c(N)sc(=S)c2c1CCCCC2,n,n,n,n,40,36
CC(=O)C(=Nc1cccc(Cl)c1)NNc1ccccc1C,n,n,n,n,83,n
Cc1ccc(CS(=O)(=O)Cc2ccc(C(=O)NCc3ccccn3)o2)cc1,n,n,n,n,34,n
CC(C)(C)n1nnnc1C(c1ccncc1)N1CCN(c2ccc(O)cc2)CC1 (centres undefined),n,n,n,n,27,n
Cc1cc(C)c2c(=O)n(CC(=O)Nc3ccc(Br)c(C)c3)sc2n1,n,n,n,n,93,97
Cc1cccc(N2C(=O)C(Cl)=C(N3CCOCC3)C2=O)c1,n,28,n,n,28,n
O=C(CCNc1ccc(F)cc1)c1cc2ccccc2o1,n,n,n,n,49,42
N#C/C(=C\C=C\c1ccccc1[N+](=O)[O-])C(=O)NC1CCCCC1,n,n,n,x,x,x
Cc1cccc(/C=N/n2c(COc3ccccc3)n[nH]c2=S)c1,x,x,x,n,28,n
CC1(C)CC(=O)C=C(Nc2ccc(C(=O)O)cc2)C1,n,n,n,n,n,x
C[C@H]1[C@H](NC(=O)c2cccc(Cl)c2)CC[C@@]23CCCN2C(=O)CCC[C@@H]13,x,x,x,n,n,x
CC(C(=O)NCC(=O)Nc1ccc(F)c(F)c1F)N1CCN(c2ccc(O)cc2)CC1 (centres undefined),x,x,n,n,28.1,n
CCN(C(=O)C=Cc1ccco1)c1ccccc1,x,x,x,n,31,n
COc1cccc(/C=C2\CC3(OC(=O)c4cccc(F)c4)CCCN2C3)c1 (centres undefined),x,x,x,n,n,x
NC(=O)CC1Nc2cccc3cccc(c23)NC1=O (centres undefined),n,n,n,n,n,x
NC(=O)C[n+]1cccc2ccccc21,n,n,n,n,54.6,n
COc1ccc(N=Cc2ccccc2O)cc1,x,x,x,n,n,x
COc1ccc(NCc2nnc(SCC(=O)Nc3cccc(C)c3)o2)cc1,n,n,n,n,37,29
CC(C)(C)C(=O)OC12CCCN(C1)/C(=C/c1cccc(Cl)c1)C2 (centres undefined),x,x,x,n,n,x
COC(=O)C1CN(Cc2ccc(OC)cc2)CCS(=O)(=O)N1Cc1cn(Cc2ccc(C)cc2)nn1 (centres undefined),x,x,x,n,n,x
C=C1CCC[C@]2(C)C[C@H]3OC(=O)C(CNCCN(C)C)[C@H]3CC12 (some centres undefined),n,n,n,n,n,x
C[C@H]1[C@@H](OC(=O)Nc2cccc(C(F)(F)F)c2)CC[C@@]23CCCN2C(=O)CCC[C@@H]13,x,x,x,n,n,x
COC(=O)[C@@]1(Sc2ccc(C)cc2)CC(=O)N(C(=O)c2ccccc2)[C@@H]1c1ccccc1,x,x,x,n,68,77
CSc1ccccc1N=Cc1nc(-c2ccccc2)oc1O,n,n,n,n,n,x
CCn1c2ccccc2c2cc(NC(=O)COC(=O)c3cccc(F)c3F)ccc21,x,x,x,n,n,x
COc1ccccc1Cc1c(-c2ccc(F)cc2)nc2ccc(Br)cn12,x,x,x,n,n,x
CCOC(=O)N1C(=O)C[C@](Sc2ccc(OC)cc2)(C(=O)N2CCCC2)[C@H]1c1ccc(OC)cc1,x,x,x,n,56,40

# Assay outcomes as filed in PubChem.
